Compound activity from PubChem BioAssay.
Hits are enriched below; roughly 4.2% of the tested compounds scored in any of these assays.
SUMO Mot1 rescue = yeast Mot1-301 growth rescue at high temperature, primary screen, SUMOylation pathway inhibitor project, S. cerevisiae, ATP luminescence, 38.5C. S. cerevisiae Mot1-301 growth rescue; percent above DMSO median, 100 means doubled. growth rescue, % at 18.8 µM. 320,000 tested, 1% active. AID 2716, 2010;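 active = every valid replicate shows activation above 250% relative to neutral control wells; inactive = the rest, any valid replicate at or below 250%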;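 also: OY570 slx delta 5 strain wells were the positive control but not used for scaling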
AI-2 QS modul = Vibrio harveyi AI-2 quorum sensing modulators, primary screen, JMH597 strain, luminescence/OD600 ratio; Vibrio harveyi JMH597 AI-2 luminescence/OD600 ratio, 9 h; hits give low values; strain lacks LuxN and CqsS sensors; 0 = neutral-control median; activity change, % at 7.5 µM; 300,000 tested, 0.4% active; AID 2094, 2009; in the data active = activity change below about -75%, passing the limit was not always enough;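 also: luminescence divided by OD600 gain over 9 h not by final OD600 alone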
hERG protect = hERG rescue from dofetilide block, primary screen, cell-based, CHO-hERG, FluxOR thallium flux, dofetilide IC70 | 310,000 tested, 0.51% active | AID 1511, 2009 | activation (rescue from dofetilide block), less the hit threshold, % at 10 µM | dofetilide IC70 present | Voltage-gated inwardly rectifying potassium channel KCNH2 (Homo sapiens), Q12809;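 active = activation above the mean of controls blocked by dofetilide plus 5 SD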;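 also: thallium influx through hERG after potassium depolarization seen as dye fluorescence rise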
KCNQ1 pot = potentiators or activators of KCNQ1 channel, primary screen, cell-based, thallium flux, high-throughput | CHO-K1 KCNQ1, thallium flux FluxOR fluorescence; hits give high values | B-score at 10 µM | 310,000 tested, 0.35% active;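 active = fluorescence ratio B-score, a plate-corrected score, at least three library SD, with initial intensity B-score within 5 SD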
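Schedule – 37 °C overnight plating, 90-min dark dye load, 20-min compound pretreatment · System – stable KCNQ1 CHO-K1 line · Probe or stimulus – thallium- and potassium-containing depolarizing buffer · Measured by – kinetic FluxOR fluorescence, 10 s baseline plus 110 s post-stimulus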
Cl transport mod = KCC2 cotransporter modulators, thallium flux, primary screen, cell-based, HEK293 KCC2, FluoZin-2 fluorescence, MLSMR; AID 1456, 2008; B-score of Tl+ flux slope (higher = more flux/activation; lower = inhibition) at 10 µM; KCC2 cells, thallium flux FluoZin-2 fluorescence; Solute carrier family 12 member 5 (Homo sapiens), Q9H2X9; 190,000 tested, 2.2% active;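 active = thallium flux slope and its plate-corrected score both differing from the plate sample mean at a set confidence after two filtering rounds, in either direction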;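 also: slope of fluorescence scaled to starting intensity during 10 to 20 s after thallium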
KCNQ1 inh = inhibitors of human KCNQ1 channel, primary screen, cell-based, thallium flux, high-throughput; B-score at 10 µM; Potassium voltage-gated channel subfamily KQT member 1 (Homo sapiens), P51787; CHO-K1 KCNQ1, FluxOR thallium flux fluorescence; hits give high values; 310,000 tested, 1.3% active;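 active = compounds whose thallium flux B-score, printed positive for inhibition, exceeds three library SD while starting fluorescence stays within three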;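 also: channel opened by potassium depolarization with thallium stimulus after 20 min compound exposure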
The depositor's hits bear a star; i = inactive; · = not tested or not shown; + = active, no number.

SMILES | SUMO Mot1 rescue | AI-2 QS modul | hERG protect | KCNQ1 pot | Cl transport mod | KCNQ1 inh
Cc1cc(C)n2nc(C(=O)OCC(=O)N3C(C)CCCC3C)nc2n1 (stereo not drawn) | 0 | 9 | -13 | i | · | i
COC(=O)c1ccc(C)c(NC(=O)CCCN2C(=O)NC(C)(C)C2=O)c1 | -13 | · | · | · | · | ·
CCOc1cc(C2NN=C(c3ccccc3)S2)ccc1OCc1ccc(F)cc1 (stereo not drawn) | -16 | 27 | -13 | i | -0.68 | i
O=C(CNC(=S)N(Cc1ccccc1)Cc1cccnc1)NC1CCCC1 | 326 | 39 | -11 | i | -0.14 | i
Cn1c(SCC(=O)Nc2nccs2)nnc1-c1ccc(S(=O)(=O)N2CCCC2)cc1 | i | 21 | -7 | i | -0.027 | i
Cc1ccc(-n2nc(C)c3c(C)c(CCC(=O)Nc4ccc(CN5CCCC5)cc4)c(C)nc32)cc1 | 17 | 13 | -20 | i | 0.17 | 6*
CCOc1cc(CNCCCN2CCOCC2)ccc1OCC(=O)NC(C)(C)C | 39 | 0 | -6 | 9* | -0.3 | i
Nc1cc(S(=O)(=O)Nc2ccc(Br)cc2)ccc1Cl | · | -76* | -18 | i | -1.4 | i
CCCOc1ccc(C(=O)Nc2ccc(CN3CCOCC3)cc2)cc1 | 178 | 24 | -6 | i | · | i
Cc1ccc(Nc2c(-c3ccc(N(C)C)cc3)nc3ncccn23)cc1 | 328* | 21 | -5 | i | 0.8 | i
CS(=O)(=O)N1CCN(C(=O)c2cc(-c3cccnc3)nc3ccc(Cl)cc23)CC1 | -2 | -10 | -10 | i | 0.23 | i
Cc1ccc(C(=O)OCC(=O)Nc2sc3c(c2C#N)CCCC3)cc1NC(=O)c1ccco1 | -4 | 20 | -4 | 19* | · | i
CC1(C)CC2CC(C)(CN2C(=O)COC(=O)c2ccccc2C(F)(F)F)C1 (stereo not drawn) | -1 | · | · | · | · | ·
O=C(NC(=S)Nc1cccc(C(F)(F)F)c1)c1csnn1 | -3 | 8 | 54* | 63* | 59* | i
COC(=O)c1ccc(Oc2nc3ccccc3n3c(C)nnc23)cc1 | -5 | 13 | -9 | i | · | i
CCOc1ccc(CCNC(=O)CSc2n[nH]c(N)n2)cc1OCC | 357* | 20 | -7 | i | · | i
COc1cc(/C=C2\C(=O)ON=C2c2ccccc2)cc(Cl)c1O | · | 37 | -43 | i | -5.3* | i
COc1cc(C(=O)NC(=S)N(CCC#N)Cc2cccnc2)cc(OC)c1OC | -20 | · | · | · | · | ·
O=C(OCc1nc2ccccc2s1)c1cccc(S(=O)(=O)N2CCOCC2)c1 | -9 | 12 | -5 | i | -5.1* | i
Nc1nc(Cl)nc2c1ncn2[C@H]1C[C@H](O)[C@@H](CO)O1 | 188 | -158* | -3 | i | -0.71 | i
Cc1ccccc1NC(=O)C(=O)NNC(=O)COc1ccc2ccccc2c1 | -8 | 2 | 29* | 49* | · | i
O=C(CCn1cccc1)NCCc1ccc(Cl)cc1 | 7 | 7 | -11 | i | · | i
CC1=C([N+](=O)[O-])C(c2cccc(Br)c2)C2=C(N1)c1ccccc1C2=O (stereo not drawn) | -2 | 12 | -11 | i | -0.77 | 10*
CCN1C(=O)N(S(=O)(=O)C(F)(F)F)[C@@H](c2ccccc2)C(C(=O)OC)=C1C | -5 | 5 | -14 | i | -1.8 | i
CN(C)c1ccc(/C=C/c2nc3ccccc3c(=O)n2CCO)cc1 | -1 | -9 | -18 | i | · | 6*
SMILES | SUMO Mot1 rescue | AI-2 QS modul | hERG protect | KCNQ1 pot | Cl transport mod | KCNQ1 inh
CC(=O)Nc1ccc(C(=O)NNC(=O)c2ccc(Cl)cc2Cl)cc1 | 6 | 8 | -7 | i | · | i
O=C(NC(=S)Nc1ccccc1Cl)c1csnn1 | -3 | 21 | 60* | i | 17* | i
O=C1CC(c2ccc(F)cc2)CC(O)=C1C=NCCN1CCNCC1 (stereo not drawn) | 301* | 11 | -5 | i | 2.2 | i
CCOC(=O)c1c(CSC(=N)N)n(-c2ccc(C)cc2)c2cc(Br)c(OC(C)=O)cc12 | · | 37 | -36 | i | 0.25 | 6*
COc1ccc(CCNC(=O)c2ccc(Cl)cc2)cc1 | 13 | 0 | -7 | i | 0.44 | i
COc1cc(C(=O)N/N=C/c2ccc(OC(=O)c3cccc(C)c3)c(OC)c2)ccc1O | -2 | 4 | -21 | i | · | 8*
COc1ccc(S(=O)(=O)N(C)c2ccc(C(=O)N3CCC(C(N)=O)CC3)cc2)cc1OC | 345* | 24 | -2 | i | 0.045 | i
COCc1cc(C)n(CC(=O)Nc2ccc3c(c2)OCO3)c(=O)c1C#N | 12 | -10 | -3 | i | · | i
CCCC[C@H](CN(N=O)[C@@H](Cc1ccccc1)CN(C)N=O)N(CCc1ccccc1)N=O | -12 | 31 | -5 | i | 0.46 | 6*
N#Cc1ccsc1NC(=O)CN1CCN(c2ccccc2)CC1 | · | 22 | 8.6* | i | -0.68 | i
CC(C)c1cccc(C(C)C)c1NC(=O)CN1C(=O)NC2(CCCCCCC2)C1=O | -3 | · | · | · | · | ·
COc1ccc(-c2ccnc3nc(N4CCN(c5ccccc5)CC4)nn23)cc1 | 9 | 18 | -21 | i | · | i
CCCN(CCC)S(=O)(=O)c1ccc(C(=O)Nc2nc(-c3ccccc3)c(C(=O)OCC)s2)cc1 | 17 | 28 | -5 | i | -0.16 | i
CCCOC1CCCN(Cc2nc(-c3ccc(C(=O)OC)cc3)no2)C1 (stereo not drawn) | -2 | -2 | -12 | i | · | i
O=C(CCCCCn1c(=S)[nH]c2ccccc2c1=O)NCc1ccc2c(c1)OCO2 | -7 | 0 | -5 | i | 0.7 | i
O=C(NC(=S)Nc1cc(C(F)(F)F)ccc1Cl)c1ccccc1 | -6 | -1 | 4.7* | i | 1.8 | i
CCCOc1ccccc1Cn1c(=O)oc2ccc(C)cc21 | 3 | 10 | -18 | 16* | -1.5 | i
CCOC(=O)C1CCCN(S(=O)(=O)c2cc3c4c(c2)CCC(=O)N4CCC3)C1 (stereo not drawn) | 1 | 8 | -11 | i | · | i
COc1cc(-c2cc(C(=O)Nc3c(Cl)cc(Cl)cc3Cl)c3ccccc3n2)cc(OC)c1OC | -22 | 35 | -13 | i | 0.16 | 7*
OC(CNCC(c1ccc(Cl)cc1Cl)c1c[nH]c2ccccc12)c1ccccc1 (stereo not drawn) | 36 | 37 | 40* | i | 1.7 | i
Cc1cccc(OCCC(=O)Nc2ccc(Cl)cc2F)c1 | -15 | -2 | -10 | i | · | i
